Measured values as given in ChEMBL document CHEMBL1926630, “Structure-activity relationships of chalcone analogs as potential inhibitors of ADP- and collagen-induced platelet aggregation” (2011).

Legend:
[1] = Antiplatelet activity against New Zealand white rabbit platelets assessed as inhibition of collagen-induced platelet aggregation at 50 ug/mL treated 2 mins before collagen challenge measured after 4 mins by turbidimetric analysis; type: functional; conditions: Oryctolagus cuniculus
Procedure, shortened: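 Rabbit washed platelets (EDTA-treated PRP, washed in Ca²⁺-free Tyrode's with BSA, heparin and apyrase at 37 °C for 20 min) were resuspended in 1 mM Ca²⁺ Tyrode's at 2.5 × 10⁸/mL. Compound or DMSO vehicle (final 0.5%) was added for 2 min at 37 °C with 900 rpm stirring before collagen. Read-out was peak transmission increase within 4 min, expressed as inhibition relative to vehicle.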

[2] = Antiplatelet activity against New Zealand white rabbit platelets assessed as inhibition of ADP-induced platelet aggregation at 50 ug/mL treated 2 mins before ADP challenge measured after 4 mins by turbidimetric analysis; type: functional; conditions: Oryctolagus cuniculus
Procedure, shortened: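 Washed platelets from ear-vein blood (acid-citrate dextrose), washed in Ca²⁺-free Tyrode's with BSA, heparin and apyrase, resuspended in Tyrode's with 1 mM Ca²⁺ at 2.5 × 10⁸/mL. Stirred at 900 rpm, preincubated 2 min at 37 °C with compound or vehicle (DMSO, final 0.5%), then challenged with 20 μM ADP. Maximal light-transmission rise within 4 min; inhibition computed versus vehicle.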

[3] = cells; conditions: Oryctolagus cuniculus, New Zealand white, Platelet, read-out: INH
[4] = cells; conditions: Oryctolagus cuniculus, New Zealand white, Platelet, read-out: INH; remark: listed apart in the source

| SMILES | inhibition at 50 µg/mL [1] [%] | inhibition at 50 µg/mL [2] [%] | inhibition at 9.6 µg/mL [3] [%] | inhibition at 9.6 µg/mL [4] [%] |
| --- | --- | --- | --- | --- |
| C=CCOc1ccc(C(=O)/C=C/c2ccccc2)c(O)c1 | 6.3 | 25.6 | – | – |
| Cc1ccc(/C=C/C(=O)c2ccc(O)c(CN3CCOCC3)c2)o1 | 0 | 12.8 | – | – |
| O=C(/C=C/c1ccccn1)c1ccc(CN2CCOCC2)c(O)c1CN1CCOCC1 | 100 | 100 | – | – |
| COc1ccc(/C=C/C(=O)c2cc(CN3CCOCC3)c(OC)cc2O)cc1 | 7.1 | 36.7 | – | – |
| O=C(/C=C/c1cccnc1)c1ccc(O)c(CN2CCOCC2)c1 | 56.4 | 100 | – | – |
| C=CCOc1ccc(C(=O)/C=C/c2ccc3c(c2)OCO3)c(O)c1 | 7.9 | 21.4 | – | – |
| CCOc1cc(O)c(C(=O)/C=C/c2sccc2C)cc1CN1CCOCC1 | 0 | 32.3 | – | – |
| C=CCOc1ccc(C(=O)/C=C/c2ccc(OC)cc2OC)c(O)c1 | 53.4 | 35.2 | – | – |
| Cc1ccsc1/C=C/C(=O)c1cc(CN2CCOCC2)c(O)c(CN2CCOCC2)c1 | 50 | 24.9 | – | – |
| Cc1ccsc1/C=C/C(=O)c1cccc(O)c1CN1CCOCC1 | 65.5 | 79.1 | – | – |
| O=C(/C=C/c1ccccn1)c1ccc(O)c(CN2CCOCC2)c1O | 12.5 | 100 | – | – |
| C=CCOc1ccc(C(=O)/C=C/c2cc(OC)c(OC)c(OC)c2)c(O)c1 | 43.2 | 70.4 | – | – |
| CCOc1cc(O)c(C(=O)/C=C/c2ccc(C)o2)cc1CN1CCOCC1 | 0 | 16.5 | – | – |
| CCOc1cc(O)c(C(=O)/C=C/c2ccccn2)cc1CN1CCOCC1 | 43 | 100 | – | – |
| CCOc1cc(O)c(C(=O)/C=C/c2cccnc2)cc1CN1CCOCC1 | 46.9 | 100 | – | – |
| COc1ccc(/C=C/C(=O)c2ccc(OCC=C(C)C)cc2O)c(OC)c1 | 39.2 | 42.7 | – | – |
| O=C(/C=C/c1ccccn1)c1ccc(CN2CCOCC2)c(O)c1 | 98.4 | 100 | – | – |
| COc1ccc(/C=C/C(=O)c2ccc(OCC=C(C)C)cc2O)c(OC)c1OC | 12.6 | 21.4 | – | – |
| O=C(/C=C/c1cccs1)c1ccc(O)c(CN2CCOCC2)c1 | 25 | 23.4 | – | – |
| O=C(/C=C/c1ccncc1)c1ccc(CN2CCOCC2)c(O)c1 | 100 | 100 | – | – |
| COc1cccc(/C=C/C(=O)c2ccc(OCC=C(C)C)cc2O)c1OC | 19.7 | 21.3 | – | – |

| SMILES | inhibition at 50 µg/mL [1] [%] | inhibition at 50 µg/mL [2] [%] | inhibition at 9.6 µg/mL [3] [%] | inhibition at 9.6 µg/mL [4] [%] |
| --- | --- | --- | --- | --- |
| O=C(/C=C/c1ccco1)c1ccc(O)c(CN2CCOCC2)c1 | 4.7 | 18.4 | – | – |
| COC(=O)[C@H](c1ccccc1Cl)N1CCc2sccc2C1 [CLOPIDOGREL] | – | – | 3.5 | 85.2 |
| COc1cc(OC)c(OC)cc1/C=C/C(=O)c1ccc(OCC=C(C)C)cc1O | 4 | 15.7 | – | – |
| COc1ccc(/C=C/C(=O)c2cccc(C)c2)c(CN2CCOCC2)c1O | 78 | 100 | – | – |
| C=CCOc1ccc(C(=O)/C=C/c2cccc(OC)c2OC)c(O)c1 | 44.7 | 30.8 | – | – |
| COc1cc(O)c(C(=O)/C=C/c2cccnc2)cc1CN1CCOCC1 | 96.1 | 100 | – | – |
| O=C(/C=C/c1cccs1)c1cccc(O)c1CN1CCOCC1 | 83.5 | 100 | – | – |
| O=C(/C=C/c1ccccn1)c1cc(CN2CCOCC2)c(O)c(CN2CCOCC2)c1 | 78.6 | 100 | – | – |
| C=CCOc1ccc(C(=O)/C=C/c2cc(OC)c(OC)cc2OC)c(O)c1 | 0 | 21.6 | – | – |
| COc1cc(O)c(C(=O)/C=C/c2ccco2)cc1CN1CCOCC1 | 19.7 | 17.2 | – | – |
| C=CCOc1ccc(C(=O)/C=C/c2cc(OC)cc(OC)c2)c(O)c1 | 13.4 | 30.8 | – | – |
| O=C(/C=C/c1ccccc1)c1ccc(O)c(CN2CCOCC2)c1 | 20.3 | 34.2 | – | – |
| CC(C)=CCOc1ccc(C(=O)/C=C/c2ccc3c(c2)OCO3)c(O)c1 | 17.3 | 20 | – | – |
| COc1ccc(/C=C/C(=O)c2cccnc2)c(CN2CCCCC2)c1O | 98.4 | 100 | – | – |
| COc1cc(/C=C/C(=O)c2ccc(OCC=C(C)C)cc2O)cc(OC)c1OC | 7.9 | 27.1 | – | – |
| O=C(/C=C/c1ccncc1)c1ccc(O)c(CN2CCOCC2)c1 | 79.4 | 100 | – | – |
| C=CCOc1ccc(C(=O)/C=C/c2cc(OC)ccc2OC)c(O)c1 | 57.2 | 33.6 | – | – |
| COc1ccc(/C=C/C(=O)c2cccs2)c(CN2CCCCC2)c1O | 95.2 | 100 | – | – |
| COc1ccc(/C=C/C(=O)c2ccc(C)cc2)c(CN2CCOCC2)c1O | 57.6 | 99.3 | – | – |
| COc1ccc(OC)c(/C=C/C(=O)c2ccc(OCC=C(C)C)cc2O)c1 | 14.9 | 22.8 | – | – |
| CC(C)Oc1cc(O)c(C(=O)/C=C/c2cccs2)cc1CN1CCOCC1 | 0 | 23.4 | – | – |

| SMILES | inhibition at 50 µg/mL [1] [%] | inhibition at 50 µg/mL [2] [%] | inhibition at 9.6 µg/mL [3] [%] | inhibition at 9.6 µg/mL [4] [%] |
| --- | --- | --- | --- | --- |
| COc1ccc(/C=C/C(=O)c2ccco2)c(CN2CCCCC2)c1O | 93.7 | 100 | – | – |
| O=C(/C=C/c1cccnc1)c1ccc(CN2CCOCC2)c(O)c1 | 95.3 | 100 | – | – |
| CC(C)=CCOc1ccc(C(=O)/C=C/c2sccc2C)c(O)c1CN1CCOCC1 | 11.1 | 14.2 | – | – |
| O=C(/C=C/c1ccccn1)c1ccc(O)c(CN2CCOCC2)c1 | 63.5 | 99.3 | – | – |
| Cc1ccsc1/C=C/C(=O)c1ccc(O)c(CN2CCOCC2)c1 | 12.5 | 21.4 | – | – |
| COc1ccc(C(=O)/C=C/c2ccccn2)c(O)c1CN1CCOCC1 | 93.7 | 100 | – | – |
| COc1cc(O)c(C(=O)/C=C/c2ccccc2)cc1CN1CCOCC1 | 29.2 | 97.2 | – | – |
| CC(C)Oc1ccc(C(=O)/C=C/c2cccs2)c(O)c1CN1CCOCC1 | 3.2 | 29 | – | – |
| COc1ccc(/C=C/C(=O)c2ccc(OCC=C(C)C)cc2O)cc1OC | 10.3 | 24.3 | – | – |
| O=C(/C=C/c1ccco1)c1cccc(O)c1CN1CCOCC1 | 60.8 | 100 | – | – |
| COc1ccc(/C=C/C(=O)c2ccc(OCC=C(C)C)cc2O)cc1 | 17.3 | 25.7 | – | – |
| CC(C)=CCOc1ccc(C(=O)/C=C/c2ccccc2)c(O)c1 [CORDOIN] | 6.3 | 16.4 | – | – |
| C=CCOc1ccc(C(=O)/C=C/c2ccc(OC)c(OC)c2OC)c(O)c1 | 14.9 | 26.4 | – | – |
| C=CCOc1ccc(C(=O)/C=C/c2ccc(OC)cc2)c(O)c1 | 5.5 | 24.9 | – | – |
| COc1ccc(/C=C/C(=O)c2ccc(OCC=C(C)C)cc2O)cc1O | 13.4 | 23 | – | – |
| COc1cc(/C=C/C(=O)c2ccc(OCC=C(C)C)cc2O)cc(OC)c1 | 8.7 | 20.7 | – | – |
| O=C(/C=C/c1ccccc1)c1cccc(O)c1CN1CCOCC1 | 89.8 | 100 | – | – |
| COc1cc(O)c(C(=O)/C=C/c2cccs2)cc1CN1CCOCC1 | 11.1 | 26.4 | – | – |
| CCOc1cc(O)c(C(=O)/C=C/c2ccccc2)cc1CN1CCOCC1 | 2.3 | 39.3 | – | – |
| CCOc1cc(O)c(C(=O)/C=C/c2ccco2)cc1CN1CCOCC1 | 0 | 22.5 | – | – |
